Measurements taken from ChEMBL document CHEMBL1153988 (J Med Chem, 2009).
Activity calls are given as the source filed them. The calls are words filed in the database; no cut-off is given here.

Tests used:
Rattus norvegicus [1] = species on record: Rattus norvegicus; experiment: Protective index, ratio of TD50 for albino Sprague-Dawley rat to ED50 for maximal electroshock-induced albino Sprague-Dawley rat seizure model; format: functional
Outline: (§1)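 Protective index is the rat TD50 (minimal motor impairment) divided by the ED50 in the MES or sc pentylenetetrazol test. Male Sprague-Dawley rats were dosed orally in 0.5% methylcellulose, and both values came from probit analysis.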

Rattus norvegicus [2] = experiment: Anticonvulsant activity in albino Sprague-Dawley rat assessed as protection against scMet-induced seizures at 50 mg/kg, po after 30 mins; format: functional
Outline: (§2)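 Male Sprague-Dawley albino rats (100-150 g) were given the compound orally as a suspension in 0.5% methylcellulose. Seizures were induced by subcutaneous pentylenetetrazol, dissolved in 0.9% saline as a 2.82% solution. The read-out was animals protected over animals tested.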

Rattus norvegicus [3] = experiment: Anticonvulsant activity in albino Sprague-Dawley rat assessed as protection against scMet-induced seizures at 50 mg/kg, po after 2 hrs; format: functional; outline: as §2
Mus musculus [4] = experiment: Anticonvulsant activity in CF1 albino mouse assessed as protection against maximal electroshock-induced seizures at 300 mg/kg, ip after 4 hrs; format: functional, organism-based; parameters: dose 300 mg/kg
Outline: (§3)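 Adult male CF no. 1 albino mice (18-25 g). Test compound suspended in 0.5% methylcellulose and given intraperitoneally at 0.01 mL/g body weight. Maximal electroshock challenge at the stated time. Read-out is the number of animals protected over the number tested; neurotoxicity is scored in parallel.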

Mus musculus [5] = experiment: Neurotoxicity in CF1 albino mouse at 300 mg/kg, ip after 4 hrs; format: toxicity, organism-based; parameters: dose 300 mg/kg, route intraperitoneal; conditions: in vivo
Outline: (§4)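 Male CF no. 1 albino mice (18-25 g) received a single ip dose as a suspension in 0.5% methylcellulose. The read-out was the number of animals showing neurotoxicity (minimal motor impairment) over the number tested.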

Mus musculus [6] = experiment: Anticonvulsant activity in CF1 albino mouse assessed as protection against maximal electroshock-induced seizures at 100 mg/kg, ip after 0.5 hrs; format: functional, organism-based; parameters: dose 100 mg/kg; outline: as §3
Rattus norvegicus [7] = experiment: Anticonvulsant activity in albino Sprague-Dawley rat assessed as protection against maximal electroshock-induced seizures at 50 mg/kg, po after 2 hrs; format: functional
Outline: (§5)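 Adult male Sprague-Dawley albino rats (100-150 g) dosed orally with compound suspended in 0.5% methylcellulose (0.04 mL per 10 g). Maximal electroshock challenge at the stated time. Protection is scored in 25% steps as the fraction of animals protected, with neurotoxicity recorded in parallel.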

Rattus norvegicus [8] = experiment: Anticonvulsant activity in albino Sprague-Dawley rat assessed as protection against maximal electroshock-induced seizures at 50 mg/kg, po after 15 mins; format: functional; outline: as §5
Rattus norvegicus [9] = experiment: Anticonvulsant activity in po dosed albino Sprague-Dawley rat assessed as protection against scMet-induced seizures; format: functional
Outline: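 Male Sprague-Dawley albino rats (100-150 g) were dosed orally in 0.5% methylcellulose and tested by MES or by sc pentylenetetrazol (2.82% in 0.9% saline). Doses were varied to give 3-4 points between 0% and 100% protection. ED50 and 95% confidence intervals came from probit analysis.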

Mus musculus [10] = experiment: Anticonvulsant activity in CF1 albino mouse assessed as protection against scMet-induced seizures at 100 mg/kg, ip after 4 hrs; format: functional, organism-based; parameters: dose 100 mg/kg
Outline: (§6)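 Adult male CF no. 1 albino mice (18-25 g) dosed intraperitoneally with compound suspended in 0.5% methylcellulose (0.01 mL/g). Convulsant challenge given subcutaneously as a 0.85% pentylenetetrazol solution in 0.9% saline. Read-out is animals protected over animals tested, with neurotoxicity scored in parallel.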

Rattus norvegicus [11] = experiment: Neurotoxicity in albino Sprague-Dawley rat assessed as minimal motor impairment at 200 mg/kg, po; format: toxicity, organism-based; parameters: dose 200 mg/kg, route oral; conditions: in vivo
Outline: (§7)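 Neurotoxicity was scored in male Sprague-Dawley albino rats (100-150 g) dosed orally with a suspension in 0.5% methylcellulose. The read-out was the fraction of animals showing neurotoxicity (minimal motor impairment).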

Rattus norvegicus [12] = experiment: Anticonvulsant activity in albino Sprague-Dawley rat assessed as protection against scMet-induced seizures at 50 mg/kg, po after 1 hr; format: functional; outline: as §2
Mus musculus [13] = experiment: Anticonvulsant activity in CF1 albino mouse assessed as protection against maximal electroshock-induced seizures at 30 mg/kg, ip after 0.5 hrs; format: functional, organism-based; parameters: dose 30 mg/kg; outline: as §3
Rattus norvegicus [14] = experiment: Anticonvulsant activity in albino Sprague-Dawley rat assessed as protection against scMet-induced seizures at 50 mg/kg, po after 4 hrs; format: functional; outline: as §2
Mus musculus [15] = experiment: Neurotoxicity in CF1 albino mouse at 30 mg/kg, ip after 4 hrs; format: toxicity, organism-based; parameters: dose 30 mg/kg, route intraperitoneal; conditions: in vivo; outline: as §4
Rattus norvegicus [16] = experiment: Anticonvulsant activity in albino Sprague-Dawley rat assessed as protection against maximal electroshock-induced seizures at 50 mg/kg, po after 1 hr; format: functional; outline: as §5
Mus musculus [17] = experiment: Anticonvulsant activity in CF1 albino mouse assessed as protection against scMet-induced seizures at 300 mg/kg, ip after 0.5 hrs; format: functional, organism-based; parameters: dose 300 mg/kg; outline: as §6
Mus musculus [18] = experiment: Anticonvulsant activity in CF1 albino mouse assessed as protection against scMet-induced seizures at 300 mg/kg, ip after 4 hrs; format: functional, organism-based; parameters: dose 300 mg/kg; outline: as §6
Rattus norvegicus [19] = experiment: Neurotoxicity in albino Sprague-Dawley rat at 50 mg/kg, po; format: toxicity, organism-based; parameters: dose 50 mg/kg, route oral; conditions: in vivo; outline: as §7
[20] = Neurotoxicity in po dosed albino Sprague-Dawley rat assessed as minimal motor impairment; format: toxicity, organism-based; conditions: in vivo
Outline: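 Rats: male Sprague-Dawley (100-150 g), oral dosing in 0.5% methylcellulose. Doses were varied to give four points between no minimal motor impairment and all animals impaired. TD50 and 95% confidence intervals came from probit analysis.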

Mus musculus [21] = experiment: Anticonvulsant activity in CF1 albino mouse assessed as protection against maximal electroshock-induced seizures at 300 mg/kg, ip after 0.5 hrs; format: functional, organism-based; parameters: dose 300 mg/kg; outline: as §3
Mus musculus [22] = experiment: Neurotoxicity in CF1 albino mouse at 30 mg/kg, ip after 0.5 hrs; format: toxicity, organism-based; parameters: dose 30 mg/kg, route intraperitoneal; conditions: in vivo; outline: as §4
Mus musculus [23] = experiment: Anticonvulsant activity in CF1 albino mouse assessed as protection against scMet-induced seizures at 100 mg/kg, ip after 0.5 hrs; format: functional, organism-based; parameters: dose 100 mg/kg; outline: as §6
Mus musculus [24] = experiment: Anticonvulsant activity in CF1 albino mouse assessed as protection against scMet-induced seizures at 30 mg/kg, ip after 4 hrs; format: functional, organism-based; parameters: dose 30 mg/kg; outline: as §6
Mus musculus [25] = experiment: Anticonvulsant activity in CF1 albino mouse assessed as protection against maximal electroshock-induced seizures at 30 mg/kg, ip after 4 hrs; format: functional, organism-based; parameters: dose 30 mg/kg; outline: as §3
Rattus norvegicus [26] = experiment: Anticonvulsant activity in po dosed albino Sprague-Dawley rat assessed as protection against maximal electroshock-induced seizures; format: functional
Rattus norvegicus [27] = experiment: Anticonvulsant activity in albino Sprague-Dawley rat assessed as protection against maximal electroshock-induced seizures at 50 mg/kg, po after 30 mins; format: functional; outline: as §5
Mus musculus [28] = experiment: Anticonvulsant activity in CF1 albino mouse assessed as protection against scMet-induced seizures at 30 mg/kg, ip after 0.5 hrs; format: functional, organism-based; parameters: dose 30 mg/kg; outline: as §6
Rattus norvegicus [29] = experiment: Anticonvulsant activity in albino Sprague-Dawley rat assessed as protection against maximal electroshock-induced seizures at 50 mg/kg, po after 4 hrs; format: functional, organism-based; parameters: dose 50 mg/kg; outline: as §5
Mus musculus [30] = experiment: Neurotoxicity in CF1 albino mouse at 100 mg/kg, ip after 4 hrs; format: toxicity, organism-based; parameters: dose 100 mg/kg, route intraperitoneal; conditions: in vivo; outline: as §4
Rattus norvegicus [31] = experiment: Anticonvulsant activity in albino Sprague-Dawley rat assessed as protection against scMet-induced seizures at 50 mg/kg, po; format: functional, organism-based; parameters: dose 50 mg/kg; outline: as §2
Mus musculus [32] = experiment: Neurotoxicity in CF1 albino mouse at 300 mg/kg, ip after 0.5 hrs; format: toxicity, organism-based; parameters: dose 300 mg/kg, route intraperitoneal; conditions: in vivo; outline: as §4
Rattus norvegicus [33] = experiment: Anticonvulsant activity in albino Sprague-Dawley rat assessed as protection against scMet-induced seizures at 50 mg/kg, po after 15 mins; format: functional; outline: as §2
Mus musculus [34] = experiment: Anticonvulsant activity in CF1 albino mouse assessed as protection against maximal electroshock-induced seizures at 100 mg/kg, ip after 4 hrs; format: functional, organism-based; parameters: dose 100 mg/kg; outline: as §3
Rattus norvegicus [35] = species on record: Rattus norvegicus; experiment: Protective index, ratio of TD50 for albino Sprague-Dawley rat to ED50 for scMet-induced albino Sprague-Dawley rat seizure model; format: functional; outline: as §1

## CC1(C)C(C)(C)C1(Cl)C(N)=O
Rattus norvegicus [1]
  PI: >2.1
Rattus norvegicus [2]
  Activity: 50%
Rattus norvegicus [3]
  Activity: 25%
Mus musculus [4]
  Activity: Non-toxic
Mus musculus [5]
  Activity: Non-toxic
Mus musculus [6]
  Activity: Non-toxic
Rattus norvegicus [7]
  Activity: 75%
Rattus norvegicus [8]
  Activity: 25%
Rattus norvegicus [9]
  ED50: 27 mg/kg
Mus musculus [10]
  Activity: Non-toxic
Rattus norvegicus [11]
  Activity: Non-toxic
Rattus norvegicus [12]
  Activity: 50%
Mus musculus [13]
  Activity: Non-toxic
Rattus norvegicus [14]
  Activity: inactive
Mus musculus [15]
  Activity: Non-toxic
Rattus norvegicus [16]
  Activity: 75%
Mus musculus [17]
  Activity: Toxic
Mus musculus [18]
  Activity: Non-toxic
Rattus norvegicus [19]
  Activity: Not Active
[20]
  TD50: > 200 mg/kg
Mus musculus [21]
  Activity: Toxic
Mus musculus [22]
  Activity: Non-toxic
Mus musculus [23]
  Activity: Non-toxic
Mus musculus [24]
  Activity: Non-toxic
Mus musculus [25]
  Activity: Non-toxic
Rattus norvegicus [26]
  ED50: 97 mg/kg
Rattus norvegicus [27]
  Activity: 25%
Mus musculus [28]
  Activity: Non-toxic
Rattus norvegicus [29]
  Activity: inactive
Mus musculus [30]
  Activity: Non-toxic
Rattus norvegicus [31]
  Activity: Active
Mus musculus [32]
  Activity: Toxic
Rattus norvegicus [33]
  Activity: inactive
Mus musculus [34]
  Activity: Non-toxic
Rattus norvegicus [35]
  PI: >7.8
